Experiments:
Type in all cases: cell-based, rat
[1] = test system: IEC-6 cells; experiment: Measurement of intracellular ROS; details: ritonavir 15 µM, VC 15 µg/ml, EL 20 µg/ml, OA 10 µg/ml, 4 h
Summary of the method: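 IEC-6 rat intestinal epithelial cells (passages 15-20; DMEM, 10% FBS, 0.1 U/mL insulin, penicillin/streptomycin, 37 °C, 5% CO2) in 12-well plates are exposed for 4 h to test compound with or without antioxidant, all in DMSO. One fraction is used for protein. The other is lysed in 0.1 N NaOH/50% methanol and centrifuged, and fluorescence is read at ex 485/em 520 nm. Results are mean ± SD of 3 independent experiments.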

[2] = test system: IEC-6 stable cell line expressing SEAP; experiment: SEAP enzyme activity assay; details: ritonavir 15 µM; VC 15 µg/ml, VE 20 µg/ml, EL 20 µg/ml, OA 10 µg/ml; 24 h
Summary of the method: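 An IEC-6 line stably transfected with pSEAP reporter plasmid is treated for 24 h with test compound (15 µM) alone or with individual antioxidant. DMSO is the vehicle control and thapsigargin 100 nM is the ER-stress reference. Secreted alkaline phosphatase activity is expressed as percent of vehicle control. Results are mean ± SD of 3 independent experiments.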

[3] = test system: CHOP; experiment: Western blot analysis of CHOP; details: IEC-6 cells, 4 h; for Effect of antioxidant on ritonavir-induced CHOP expression: ritonavir 15 µM

Row | CHOP expression ([3]; 15 µM) | Molecule | Effect of antioxidant on ritonavir-induced ROS production [1] | Effect of antioxidant on ritonavir-induced inhibition of SEAP activity [2] | Effect of antioxidant on ritonavir-induced CHOP expression [3]
1 |  | CCCCC/C=C\C/C=C\CCCCCCCC(=O)OCC [ethyl linoleate] | able to reduce | significantly inhibited | significantly reduced
2 |  | CCCCCCCC/C=C\CCCCCCCC(=O)O [oleic acid] | able to reduce | significantly inhibited | significantly reduced
3 | significantly induced | CC(C)c1nc(CN(C)C(=O)N[C@H](C(=O)N[C@@H](Cc2ccccc2)C[C@H](O)[C@H](Cc2ccccc2)NC(=O)OCc2cncs2)C(C)C)cs1 [ritonavir, reference compound] |  |  | 
4 |  | O=C1O[C@H]([C@@H](O)CO)C(O)=C1O [vitamin C] | able to reduce | significantly inhibited | significantly reduced
5 |  | vitamin E |  | significantly inhibited | less effect

Source: publication PMC2882528 (Molecular pharmaceutics, 2010)
